Assay outcomes (PubChem BioAssay)
T cruzi repl = T. cruzi replication inhibition. T. cruzi beta-gal in NIH3T3, luminescence, 90 h. inhibition, % (test concentration not listed). actives 1.4% (n = 300,000). AID 1885;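 active = mean inhibition across valid replicates above about 55%, limit read from the data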;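 note: signal also drops with host cell toxicity which is not excluded here; 0% = plate median of DMSO wells and 100% = zero luminescence signal; higher percent means less beta-gal luminescence so fewer parasites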
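Material: NIH/3T3 host cells with β-galactosidase reporter T. cruzi; Input: 5,000 host fibroblasts per well; Medium: DMEM, 2% fetal bovine serum; Compound: 50 nL DMSO compound solution per well; Schedule: 3 h host attachment, then at least 90 h co-culture; Detection: luminescent β-galactosidase signal after 60 min lysis.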
L major viab = inhibitors of Leishmania major promastigote growth | Leishmania major promastigotes, resazurin fluorescence viability | inhibition, % at 10 µM | actives 9% (n = 200,000); in the data active = inhibition above about 50%;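 note: promastigotes grown with compound for 44 hours at 28 °C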
HSF1 inhib = HSF1 inhibition | NIH3T3-HGL HSE-luciferase, MG132-induced, luminescence 8 h; stronger effect = lower value | activity change, negative = inhibition, % at 7.5 µM (by protocol) | actives 0.77% (n = 300,000) | AID 2098;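 active = more than half of replicate wells show activity change below -50%, luminescence cut by over half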;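 note: luciferase reports HSF-1 transcriptional activity via heat shock element; 0% = median of DMSO wells and -100% = zero luminescence signal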
HSF-1 act = increases HSF-1 driven luciferase reporter signal; activation, % at 9 µM; AID 504408; NIH3T3-HGL HSF-1 luciferase reporter, MG132, 8 h; 100% = twice DMSO control signal; actives 1.7% (n = 300,000);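 active = mean replicate activation of at least 50% with a set share of replicates each reaching 50%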;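 note: 0% = median of the neutral control wells and 100% = twice that signal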
Hsp70 activator = transcriptional activators of Hsp70. HeLa Hsp70 promoter luciferase reporter, luminescence; scaled: vehicle 0, proteasome-inhibitor control 100%. activation, % at 10 µM. actives 0.04% (n = 200,000). AID 1203;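 active = activation above the mean across all tested compounds plus 3 SD, cutoff set per campaign, cut at about 5.5% in these data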;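 note: 100% = MG132 at 30 µM as the positive control and 0% = DMSO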
* marks the source's active call; other numbers are inactive results. This excerpt belongs to a sample that is enriched for hits.

For Cc1ccnc(NC(=O)Nc2ccc3c(c2)N(C)C(=O)CS3)c1 the results were T cruzi repl 4, L major viab 8, HSF1 inhib 30, HSF-1 act 69* and Hsp70 activator 0.
For Cc1ncc([N+](=O)[O-])n1Cc1cccc2ccccc12 the results were T cruzi repl 3, L major viab 57*, HSF1 inhib -4, HSF-1 act -4 and Hsp70 activator 0.
COCCNC(=S)NC1CC2CCC(C1)N2Cc1ccccc1 (configuration not stated) was read as T cruzi repl -8, L major viab 15, HSF1 inhib -2, HSF-1 act -6 and Hsp70 activator 0.
N#CCOc1nc(N2CCCCC2)nc(N2CCCCC2)n1 was read as T cruzi repl 20, L major viab 16, HSF1 inhib -5, HSF-1 act -11 and Hsp70 activator 0.
`COCCN(C(=S)Nc1cccc(C)c1)C(C)c1cccnc1` (configuration not stated) gave T cruzi repl 1, L major viab 64*, HSF1 inhib -2, HSF-1 act -5 and Hsp70 activator 0.
CCC(CC)N=C1NS(=O)(=O)c2cc([N+](=O)[O-])ccc21 was read as T cruzi repl inconclusive, L major viab 99*, HSF1 inhib 16, HSF-1 act 11 and Hsp70 activator 0.
CCOc1ccc2nc(N3CCCC(C(=O)NCC4CCCO4)C3)sc2c1 (configuration not stated) was read as T cruzi repl 3, HSF1 inhib 6 and HSF-1 act -14.
For COc1cc(CNCCN2CCOCC2)ccc1OCc1ccc(Cl)cc1 the results were T cruzi repl 49, L major viab 94*, HSF1 inhib 13, HSF-1 act 39 and Hsp70 activator 0.
For COc1ccc(N2CCN(C(=O)[C@H](Cc3c[nH]c4ccccc34)NC(C)=O)CC2)cc1 the results were T cruzi repl -6, L major viab 2, HSF1 inhib 29, HSF-1 act 62* and Hsp70 activator 0.
Screening Cc1nnc(SCC(=O)c2ccc(Br)cc2)s1 returned T cruzi repl -19, L major viab -5, HSF1 inhib 49, HSF-1 act 67* and Hsp70 activator 0.
Screening NC(=O)C1CCN(S(=O)(=O)c2cccc(C(=O)O)c2)CC1 returned T cruzi repl 3, L major viab -2, HSF1 inhib 0, HSF-1 act -3 and Hsp70 activator 0.
Screening CCN1C(=O)c2ccccc2S(=O)c2ccc(C(=O)NCc3ccc(OC)cc3)cc21 (configuration not stated) returned T cruzi repl 15, HSF1 inhib -87* and HSF-1 act -90.
`Cc1ccccc1N1CCN(Cc2c[nH]c3ccccc23)CC1` gave T cruzi repl 60*, L major viab 71*, HSF1 inhib -6, HSF-1 act -11 and Hsp70 activator 0.
`CN(C)S(=O)(=O)Oc1ccccc1C(=O)Nc1ccc(F)cc1F` gave T cruzi repl -11, L major viab -3, HSF1 inhib 1, HSF-1 act 11 and Hsp70 activator 0.
For Cc1ccc(NC(=O)CN2CCN(Cc3ccccc3)CC2)cc1 the results were T cruzi repl 13, HSF1 inhib -10 and HSF-1 act -19.
Screening COc1ccc(NS(=O)(=O)c2cccc(C(=O)N/N=C/c3cn(-c4ccccc4)nc3-c3ccccc3)c2)cc1 returned T cruzi repl -1, HSF1 inhib -2 and HSF-1 act 11.
Screening COc1cccc(CNCCc2c[nH]c3ccccc23)c1OCc1ccccc1 returned T cruzi repl 42, L major viab 99*, HSF1 inhib -8, HSF-1 act -12 and Hsp70 activator 0.
CC(C)COc1cccc(C(=O)NC(=S)Nc2cccc(NC(=O)c3ccccc3Cl)c2)c1 was read as T cruzi repl 30, L major viab 80*, HSF1 inhib -3, HSF-1 act 13 and Hsp70 activator 0.
For CCOC(=O)c1cc(-c2ccc(F)cc2)n(CCC(=O)NC2CCN(Cc3ccccc3)CC2)c1C the results were T cruzi repl 78*, L major viab 80*, HSF1 inhib 5, HSF-1 act -3 and Hsp70 activator 0.
For Cc1ccc(CNC(=O)C(Cc2ccccc2)NS(=O)(=O)c2ccc(Br)s2)cc1 (configuration not stated) the results were T cruzi repl 21, L major viab 26, HSF1 inhib 3, HSF-1 act -4 and Hsp70 activator 0.
COc1ccc(S(=O)(=O)N(C)C2CCN(C)CC2)cc1 was read as T cruzi repl 28, L major viab 2, HSF1 inhib -6, HSF-1 act -12 and Hsp70 activator 0.
`OCCC1CN(Cc2nc3c(s2)CCCC3)CCN1CCc1ccccc1` (configuration not stated) gave T cruzi repl 28, L major viab 76*, HSF1 inhib -6, HSF-1 act -7 and Hsp70 activator 0.
Screening CC1CCC2(CC1)NC(=S)N(c1ccccc1)N2 (configuration not stated) returned T cruzi repl 3, L major viab 79*, HSF1 inhib -8, HSF-1 act -18 and Hsp70 activator 0.
NS(=O)(=O)c1ccc(CCNC(=O)CCCNC(=O)c2ccc(Cl)cc2)cc1 was read as T cruzi repl -7, HSF1 inhib -4 and HSF-1 act -1.
Screening CCCCN=C1NN=C(c2cc3ccccc3o2)CS1 returned T cruzi repl 2, L major viab 8, HSF1 inhib 13, HSF-1 act 46 and Hsp70 activator 0.
Screening CC(=O)Nc1ccc(NC(=O)[C@@H]2CCCN2S(=O)(=O)c2ccc3c(c2)OCCO3)cc1 returned T cruzi repl -5, L major viab -2, HSF1 inhib -6, HSF-1 act -19 and Hsp70 activator 0.
Screening CC(=O)Nc1cccc(C(=O)Nc2cccnc2)c1 returned T cruzi repl -5, L major viab 0, HSF1 inhib -5, HSF-1 act -10 and Hsp70 activator 0.
`COc1cc(Cl)c(CC(=O)c2c[nH]c3ccccc23)cc1OC` gave T cruzi repl 14, HSF1 inhib 13 and HSF-1 act 62*.
`COC(=O)CN1C(=S)N(c2ccc(OC)cc2)C(=O)/C1=C/c1cccs1` gave T cruzi repl -1, L major viab 69*, HSF1 inhib -9, HSF-1 act -3 and Hsp70 activator 0.
For COc1ccc(-c2cc(-c3ccccc3O)[nH]n2)cc1 the results were T cruzi repl -10, L major viab 99*, HSF1 inhib 37, HSF-1 act 85* and Hsp70 activator 0.
`Cc1cccc(NC(=O)CSc2nc(=O)n(CCN3CCOCC3)c3c2CCCC3)c1C` gave T cruzi repl 2, HSF1 inhib -4 and HSF-1 act 3.
`Cc1ccc(/C(N)=N/OC(=O)c2ccco2)cc1` gave T cruzi repl -13, L major viab 6, HSF1 inhib 26, HSF-1 act 55* and Hsp70 activator 0.
Screening COc1cccc(/C=N/NC(=O)c2c(C)nc3ccc(Br)cn23)c1O returned T cruzi repl 69*, L major viab 100*, HSF1 inhib 11, HSF-1 act -8 and Hsp70 activator 0.
Cc1ccc2[nH]c3nc(N/N=C/c4cccc(O)c4)nnc3c2c1 was read as T cruzi repl -18, HSF1 inhib -24 and HSF-1 act -31.
